Assay results as given in ChEMBL document CHEMBL5385869, “Novel 4-aminoquinolines: Synthesis, inhibition of the Mycobacterium tuberculosis enoyl-acyl carrier protein reductase, antitubercular activity, SAR, and preclinical evaluation” (Eur J Med Chem, 2023).
≈ marks a conversion by molar mass, not a printed value. Calls of active or inactive are those of the source. No cut-off for these calls is given here.

Key:
[1] = target: T1, Enoyl-[acyl-carrier-protein] reductase [NADH] (Mycobacterium tuberculosis, UniProt P9WGR1); experiment: Binding affinity to Mycobacterium tuberculosis InhA assessed as dissociation constant at 250 uM at 30 degreeC in presence of NADH by fluorescence spectroscopy
T1 sequence (P9WGR1 whole entry): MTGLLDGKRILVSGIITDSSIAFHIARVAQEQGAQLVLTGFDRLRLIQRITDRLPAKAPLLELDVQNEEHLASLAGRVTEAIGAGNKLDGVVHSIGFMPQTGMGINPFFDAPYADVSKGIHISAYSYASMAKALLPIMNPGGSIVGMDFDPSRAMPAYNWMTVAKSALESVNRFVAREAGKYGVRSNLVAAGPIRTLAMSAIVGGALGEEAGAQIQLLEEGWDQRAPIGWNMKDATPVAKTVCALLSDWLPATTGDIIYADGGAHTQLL
Outline: (§1)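 Titration of pre-formed MtInhA:NADH complex (2 mL of 3 μM enzyme with 20 μM NADH), adding microliter aliquots of 250 μM ligand stock with dilution kept ≤1%. Intrinsic fluorescence read at 295 nm excitation, 310–500 nm emission. Temperatures 15, 20, 25 and 30 °C. KD is fitted to a hyperbolic isotherm. ΔH°, ΔS° and ΔG° come from van't Hoff analysis of KD across temperatures.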

[2] = Chemical stability in 0.1 M NH4HCO3 solution at pH 9.1 assessed as parent compound remaining at 1 to 10 uM measured after 24 hrs by HPLC-EM/MS analysis; type: physicochemical; conditions: dose 1-10 µM, read-out: Stability
Outline: (§2)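 Compounds at 1–10 μM incubated 24 h at 37 °C in three media: pH 1.2 (0.1 M HCl), pH 7.4 (PBS) and pH 9.1 (0.1 M NH4HCO3). Remaining parent compound quantified afterward.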

[3] = Toxicity in mouse assessed as effect on spleen weight at 300 mg/kg administered as single dose and measured for 14 days; type: organism-based; conditions: in vivo, 336 h, time 14 day
Outline: (§3)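 Acute oral toxicity study. At day 14 the animals were euthanized, and kidneys, liver and spleen were weighed and inspected macroscopically.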

[4] = Toxicity in mouse assessed as effect on body weight at 300 mg/kg administered as single dose and measured for 14 days; type: organism-based; conditions: in vivo, 336 h, time 14 day; outline: as §3
[5] = tested on: Mycobacterium tuberculosis; experiment: Potency index, ratio of isoniazid MIC to test compound MIC for antibacterial activity against pan-sensitive Mycobacterium tuberculosis H37Rv ATCC 27294 measured after 7 days by resazurin dye based assay; type: functional; conditions: time 7 day
[6] = Metabolic stability in rat liver microsomes assessed as half life at 2 uM measured upto 30 mins by HPLC/MS/MS analysis; type: ADME, Microsome
Outline: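 Compounds at 2 μM incubated at 37 °C with 1 mg/mL rat liver microsomes containing NADPH. Parent compound consumption followed over time.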

[7] = Toxicity in CF-1 mouse assessed as reduction in body weight at 300 to 450 uM/kg, po administered daily for 14 days; type: organism-based; conditions: in vivo, 336 h, dose 300-450 µM/Kg, time 14 day
Outline: (§4)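 Mice were infected with M. tuberculosis H37Rv. From 7 days after infection, test and reference drugs were given daily by oral gavage for 14 days, with a vehicle-only group. Body weight was followed over the course of the experiment.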

[8] = target: T1, Enoyl-[acyl-carrier-protein] reductase [NADH]; experiment: Noncompetitive inhibition of Mycobacterium tuberculosis InhA using DD-CoA as substrate assessed as inhibition constant for enzyme-inhibitor binary complex in presence of varying concentrations of NADH by double reciprocal plot analysis
[9] = Toxicity in mouse assessed as animal death at 300 mg/kg administered as single dose and measured for 14 days; type: organism-based; conditions: in vivo, 336 h, time 14 day; outline: as §3
[10] = Toxicity in CF-1 mouse assessed as reduction in body weight at 150 uM/kg, po administered daily for 14 days; type: organism-based; conditions: in vivo, 336 h, time 14 day; outline: as §4
[11] = Solubility of compound in PBS at pH 7.4 at 1 mg incubated for 4 hrs under shaking conditions by liquid chromotography; type: physicochemical
Outline: (§5)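 1 mg of compound was added to 1 mL of PBS pH 7.4 or 0.1 M HCl, in triplicate. Suspensions were vortexed 1 min, shaken 4 h at 25 °C, then centrifuged 13000 rpm for 15 min at 25 °C. Supernatant was quantified by reverse-phase UHPLC (UV 260–280 nm) against a single-point calibration of compound in DMSO.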

[12] = target: T1, Enoyl-[acyl-carrier-protein] reductase [NADH]; experiment: Competitive inhibition of Mycobacterium tuberculosis InhA using varying concentrations of DD-CoA as substrate assessed as inhibition constant for enzyme-inhibitor binary complex in presence of NADH by Lineweaver-Burk plot analysis
Outline: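 Steady-state kinetics with recombinant MtInhA in 100 mM Pipes pH 7.0 at 25 °C. NADH fixed at 60 μM, DD-CoA varied 15–135 μM, inhibitor at fixed-varied levels of 0.2–4 μM. Kis is fitted to the competitive inhibition equation.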

Acinetobacter baumannii = experiment: Antibacterial activity against multidrug-resistant Acinetobacter baumannii clinical isolates assessed as inhibition of bacterial growth at 20 uM by broth microdilution method; type: functional, organism-based
Outline: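 Broth microdilution in triplicate against a small bacterial panel, with compounds tested at 20 μM for growth inhibition.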

[13] = Selectivity index, ratio of CC50 for African green monkey Vero cells by MTT assay to MIC for pan-sensitive Mycobacterium tuberculosis H37Rv ATCC 27294; type: toxicity, cell-based; conditions: read-out: Selectivity Index
[14] = Cytotoxicity against human HepG2 cells assessed as reduction in cell viability incubated for 72 hrs by neutral red uptake assay; type: toxicity, cell-based
Outline: (§6)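 Cells grown in DMEM with 10% FBS. HepG2 seeded at 4 × 10³ and Vero at 2 × 10³ cells/well, 24 h before dosing. Compounds at 1, 5 and 20 μM in 1% DMSO for 72 h at 37 °C, 5% CO2. MTT readout: 5 mg/mL reagent for 4 h, absorbance at 595 nm. Neutral red readout: 25 μg/mL dye for 3 h, then acid-ethanol desorb. Viability is expressed relative to 1% DMSO controls.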

[15] = Chemical stability in 0.1 M HCl solution at pH 1.2 assessed as parent compound remaining at 1 to 10 uM measured after 24 hrs by HPLC-EM/MS analysis; type: physicochemical; conditions: dose 1-10 µM, read-out: Stability; outline: as §2
[16] = Cytotoxicity against human HepG2 cells assessed as reduction in cell viability incubated for 72 hrs by MTT assay; type: toxicity, cell-based; outline: as §6
[17] = Solubility of compound in 0.1 M HCl solution at pH 1.2 at 1 mg incubated for 4 hrs under shaking conditions by liquid chromotography; type: physicochemical; outline: as §5
[18] = Selectivity index, ratio of CC50 for African green monkey Vero cells by neutral red uptake assay to MIC for pan-sensitive Mycobacterium tuberculosis H37Rv ATCC 27294; type: toxicity, cell-based; conditions: read-out: Selectivity Index
[19] = target: T2, Enoyl-[acyl-carrier-protein] reductase [NADH] (Mycobacterium tuberculosis) (UniProt P9WGR1); experiment: Time dependent inhibition of Mycobacterium tuberculosis InhA
T2 sequence (whole entry): T1 sequence (P9WGR1 whole entry)

[20] = target: T1, Enoyl-[acyl-carrier-protein] reductase [NADH]; experiment: Binding affinity to Mycobacterium tuberculosis InhA assessed as dissociation constant at 250 uM at 20 degreeC in presence of NADH by fluorescence spectroscopy; outline: as §1

Compound	remaining at 24 h, up to 10 µM [2] [%]	Ratio [5]	half-life at 2 µM [6] [min]	Ki [8] [nM]	solubility thermodynamic at 4 h [11] [µM]	Ki [12] [nM]	Activity (Acinetobacter baumannii)	selectivity ratio [13]	CC50 at 72 h [14] [nM]	remaining at 24 h, up to 10 µM [15] [%]	CC50 at 72 h [16] [nM]	solubility thermodynamic at 4 h [17] [µM]	selectivity ratio [18]	TDI [19]	other results
Cc1cc(Nc2ccc(N3CCCCC3)cc2)c2cc(Br)ccc2n1	47	~5.8	22	140	3.9 (≈ 1.55 µg/mL)	140	inactive	> 50	18300	94.6	> 20000	> 2500	30.5	inactive	Kd [1]: 1340 nM; Activity [3]: Non-Toxic; Activity [4]: Non-Toxic; Activity [7]: Non-Toxic; Activity [9]: Non-Toxic; Activity [10]: Non-Toxic; Kd [20]: 470 nM
Cc1cc(Nc2ccc(N3CCCCC3)cc2)c2cc(Cl)ccc2n1	24.7	~2.6	5.9	430	18.6 (≈ 6.54 µg/mL)	1330	inactive	21.3	16400	98.6	> 20000	> 2800	13	inactive	–
